Active and inactive are the calls of the source. The rule behind the calls is not given here.
Tests used:
[1] = molecular target: Mitogen-activated protein kinase 9 (Homo sapiens) (UniProt P45984); test: Inhibition of recombinant human N-terminal His6-tagged JNK2alpha2 (1 to 424 residues) expressed in baculovirus infected Sf21 cells assessed as remaining activity at 1 uM using ATF2 as substrate incubated for 30 mins in presence of [gamma-33P]ATP by filter binding method relative to control
[2] = molecular target: Serine/threonine-protein kinase mTOR (Mus musculus) (UniProt Q9JLN9); test: Inhibition of mTOR in MEF cells assessed as reduction in 4E-BP1 phosphorylation at S65 residues at 1 uM incubated for 30 mins by immunoblot analysis; type: cell-based
Summary of the method: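 HEK-293 cells or MEFs cultured in 10% serum and treated 30 min with inhibitor. Lysed in Tris lysis buffer. Lysates immunoblotted for 4E-BP1 phosphorylated at Thr37/Thr46 and Ser65, with mobility shift noted. Three experiments.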

[3] = tested on: RAC-alpha serine/threonine-protein kinase (Homo sapiens), P31749 [S473D]; test: Inhibition of recombinant human His6-tagged AKT1 S473D mutant (118 to 480 residues) expressed in baculovirus infected Sf21 cells assessed as remaining activity at 10 uM using crosstide peptide as substrate incubated for 30 mins in presence of [gamma-33P]ATP by filter binding method relative to control
Summary of the method: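 Radiometric panel assay run robotically at 21 °C for 30 min, linear in time and enzyme. […] Activity is expressed as percentage of the compound-omitted control, averaged from triplicates ± S.D.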

[4] = molecular target: Ribosomal protein S6 kinase alpha-3 (Homo sapiens) (UniProt P51812); test: Inhibition of recombinant human N-terminal His6-tagged RSK2 (2 to 740 residues) expressed in baculovirus infected Sf21 cells assessed as remaining activity at 10 uM using KKLNRTLSVA as substrate incubated for 30 mins in presence of [gamma-33P]ATP by filter binding method relative to control
Sequence of Ribosomal protein S6 kinase alpha-3 (Homo sapiens) (P51812 whole entry, the tested form may be a part): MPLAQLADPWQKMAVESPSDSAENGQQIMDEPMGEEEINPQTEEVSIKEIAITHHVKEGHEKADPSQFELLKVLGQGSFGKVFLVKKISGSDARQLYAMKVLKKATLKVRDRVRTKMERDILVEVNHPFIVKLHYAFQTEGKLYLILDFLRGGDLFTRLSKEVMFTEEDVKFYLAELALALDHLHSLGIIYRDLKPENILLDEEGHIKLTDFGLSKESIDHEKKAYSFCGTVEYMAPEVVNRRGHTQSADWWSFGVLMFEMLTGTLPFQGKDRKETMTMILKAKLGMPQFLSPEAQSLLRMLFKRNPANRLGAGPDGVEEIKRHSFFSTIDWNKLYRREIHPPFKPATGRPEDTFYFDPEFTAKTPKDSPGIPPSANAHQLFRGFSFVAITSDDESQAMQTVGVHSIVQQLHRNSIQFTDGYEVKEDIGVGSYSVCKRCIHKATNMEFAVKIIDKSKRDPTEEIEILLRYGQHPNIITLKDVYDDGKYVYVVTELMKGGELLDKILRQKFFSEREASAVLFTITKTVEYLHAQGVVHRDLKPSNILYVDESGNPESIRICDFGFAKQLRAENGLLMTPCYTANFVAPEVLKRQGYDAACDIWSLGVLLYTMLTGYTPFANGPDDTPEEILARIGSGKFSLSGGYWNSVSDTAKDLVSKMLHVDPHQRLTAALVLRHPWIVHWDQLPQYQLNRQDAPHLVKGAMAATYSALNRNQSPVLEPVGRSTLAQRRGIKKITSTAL
Summary of the method: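 Assays ran 30 min at 21 °C, robotically and in the linear range. Remaining activity is given relative to incubations lacking compound, as the average of triplicate determinations ± S.D.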

[5] = molecular target: Eukaryotic elongation factor 2 kinase (Homo sapiens) (UniProt O00418); test: Inhibition of recombinant human N-terminal GST-tagged EF2K (2 to 725 residues) expressed in Escherichia coli assessed as remaining activity at 10 uM using RKKFGESKTKTKEFL as substrate incubated for 30 mins in presence of [gamma-33P]ATP by filter binding method relative to control
Summary of the method: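 Kinase panel run robotically at 21 °C for 30 min, linear in time and enzyme. […] Compound tested at 1 or 10 µM. Activity given as percentage of incubations without compound, mean of triplicates ± S.D.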

MEF [6] = test: Inhibition of mTORC2 in serum starved Rictor knockout MEF cells assessed as reduction IGF1-stimulated AKT phosphorylation at Thr308 residue at 100 to 1000 nM incubated for 20 mins by immunoblot analysis; type: cell-based; details: Mus musculus, dose 100-1000 nM
Summary of the method: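 Serum withdrawn 16 h. Inhibitor or vehicle given 30 min before stimulation with 50 ng/ml IGF-1 for 20 min. Lysed in Tris lysis buffer and immunoblotted for Akt Thr308 phosphorylation with ECL detection. Applies to HEK-293 and to wild-type, Rictor, Sin1 or mLST8 knockout MEFs. Three independent experiments.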

[7] = molecular target: Dual specificity tyrosine-phosphorylation-regulated kinase 3 (Homo sapiens) (UniProt O43781); test: Inhibition of recombinant human N-terminal GST-tagged DYRK3 (1 to 588 residues) expressed in Escherichia coli assessed as remaining activity at 1 uM using KKISGRLSPIMTEQ as substrate incubated for 30 mins in presence of [gamma-33P]ATP by filter binding method relative to control
Summary of the method: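 Radiometric kinase panel run robotically at 21 °C for 30 min, linear in time and enzyme. […] Activity expressed as percentage of control without inhibitor; triplicate determinations.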

[8] = molecular target: Mitogen-activated protein kinase 15 (Homo sapiens) (UniProt Q8TD08); test: Inhibition of recombinant human N-terminal His6-tagged ERK8 (2 to 544 residues) expressed in baculovirus infected Sf21 cells assessed as remaining activity at 1 uM using MBP as substrate incubated for 30 mins in presence of [gamma-33P]ATP by filter binding method relative to control
Sequence of Mitogen-activated protein kinase 15 (Homo sapiens) (Q8TD08 whole entry, the tested form may be a part): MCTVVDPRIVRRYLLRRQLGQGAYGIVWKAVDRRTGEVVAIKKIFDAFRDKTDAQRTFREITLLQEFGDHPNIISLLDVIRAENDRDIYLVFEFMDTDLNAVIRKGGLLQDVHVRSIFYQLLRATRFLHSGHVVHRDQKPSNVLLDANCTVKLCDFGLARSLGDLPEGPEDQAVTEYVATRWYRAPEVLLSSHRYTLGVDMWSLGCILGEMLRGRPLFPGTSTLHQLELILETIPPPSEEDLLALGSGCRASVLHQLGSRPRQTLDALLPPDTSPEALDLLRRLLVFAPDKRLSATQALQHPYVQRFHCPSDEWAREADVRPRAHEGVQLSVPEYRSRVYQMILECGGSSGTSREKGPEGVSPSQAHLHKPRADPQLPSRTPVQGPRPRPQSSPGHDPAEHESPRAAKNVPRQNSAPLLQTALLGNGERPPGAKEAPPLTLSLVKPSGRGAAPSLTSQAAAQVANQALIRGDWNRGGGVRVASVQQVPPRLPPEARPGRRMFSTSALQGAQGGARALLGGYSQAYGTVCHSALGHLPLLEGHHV
Summary of the method: (§1)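 Radiometric kinase panel run robotically at room temperature (21 °C) for 30 min, linear in time and enzyme. […] Activity is expressed as percent of control without compound, from triplicate determinations ± S.D.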

MEF [9] = test: Induction of cell cycle arrest in mLST8 knockout MEF cells assessed as accumulation at G2 phase at 3 uM incubated for 1 to 3 days by propidium iodide staining based flow cytometric analysis (reference value: 14.1 +/- 0.69%); type: toxicity; details: mouse, time 1-3 day
[10] = molecular target: MAP kinase-interacting serine/threonine-protein kinase 2 (Homo sapiens) (UniProt Q9HBH9); test: Inhibition of recombinant human N-terminal GST/C-terminal His6-tagged MNK2alpha (2 to 465 residues) expressed in Escherichia coli assessed as remaining activity at 10 uM using eIF4E as substrate incubated for 30 mins in presence of [gamma-33P]ATP by filter binding method relative to control
Sequence of MAP kinase-interacting serine/threonine-protein kinase 2 (Homo sapiens) (Q9HBH9 whole entry, looked up, the tested form may be a part): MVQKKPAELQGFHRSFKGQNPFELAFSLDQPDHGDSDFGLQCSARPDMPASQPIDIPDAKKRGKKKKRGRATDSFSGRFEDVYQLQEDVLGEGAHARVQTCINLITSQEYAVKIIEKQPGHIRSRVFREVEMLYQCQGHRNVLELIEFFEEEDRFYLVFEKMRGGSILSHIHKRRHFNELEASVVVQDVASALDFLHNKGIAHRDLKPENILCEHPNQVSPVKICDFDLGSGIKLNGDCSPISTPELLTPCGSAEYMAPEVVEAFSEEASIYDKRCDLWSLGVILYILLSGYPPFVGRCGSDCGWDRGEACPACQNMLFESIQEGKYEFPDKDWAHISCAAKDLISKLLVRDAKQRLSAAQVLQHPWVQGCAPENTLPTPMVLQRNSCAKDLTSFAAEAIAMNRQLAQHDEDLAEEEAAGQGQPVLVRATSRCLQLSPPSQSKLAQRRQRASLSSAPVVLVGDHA

[11] = molecular target: Insulin-like growth factor 1 receptor (Homo sapiens) (UniProt P08069); test: Inhibition of recombinant human N-terminal His6-tagged IGF1R (954 to 1367 residues) expressed in baculovirus infected Sf21 cells assessed as remaining activity at 10 uM using KKKSPGEYVNIEFG as substrate incubated for 30 mins in presence of [gamma-33P]ATP by filter binding method relative to control; summary of the method: as §1
[12] = molecular target: Protein kinase C zeta type (Homo sapiens) (UniProt Q05513); test: Inhibition of recombinant human N-terminal His6-tagged PKCzeta (2 to 592 residues) expressed in baculovirus infected Sf21 cells assessed as remaining activity at 1 uM using ERMRPRKRQGSVRRV as substrate incubated for 30 mins in presence of [gamma-33P]ATP by filter binding method relative to control
[13] = molecular target: Protein kinase C alpha type (Homo sapiens) (UniProt P17252); test: Inhibition of recombinant human N-terminal His6-tagged PKCalpha (1 to 672 residues) expressed in baculovirus infected Sf21 cells assessed as remaining activity at 1 uM using Histone H1 as substrate incubated for 30 mins in presence of [gamma-33P]ATP by filter binding method relative to control
[14] = molecular target: MAP kinase-interacting serine/threonine-protein kinase 2 (Homo sapiens) (UniProt Q9HBH9); test: Inhibition of recombinant human N-terminal GST/C-terminal His6-tagged MNK2alpha (2 to 465 residues) expressed in Escherichia coli assessed as remaining activity at 1 uM using eIF4E as substrate incubated for 30 mins in presence of [gamma-33P]ATP by filter binding method relative to control
mTORC1 (Homo sapiens) [15] = molecular target: T1, mTORC1 (Homo sapiens) (UniProt P42345+Q8N122+Q9BVC4); details: HEK293, dose 100-300 nM, time 30.0 min
T1 sequence (Q8N122 whole entry, looked up, other chains not shown): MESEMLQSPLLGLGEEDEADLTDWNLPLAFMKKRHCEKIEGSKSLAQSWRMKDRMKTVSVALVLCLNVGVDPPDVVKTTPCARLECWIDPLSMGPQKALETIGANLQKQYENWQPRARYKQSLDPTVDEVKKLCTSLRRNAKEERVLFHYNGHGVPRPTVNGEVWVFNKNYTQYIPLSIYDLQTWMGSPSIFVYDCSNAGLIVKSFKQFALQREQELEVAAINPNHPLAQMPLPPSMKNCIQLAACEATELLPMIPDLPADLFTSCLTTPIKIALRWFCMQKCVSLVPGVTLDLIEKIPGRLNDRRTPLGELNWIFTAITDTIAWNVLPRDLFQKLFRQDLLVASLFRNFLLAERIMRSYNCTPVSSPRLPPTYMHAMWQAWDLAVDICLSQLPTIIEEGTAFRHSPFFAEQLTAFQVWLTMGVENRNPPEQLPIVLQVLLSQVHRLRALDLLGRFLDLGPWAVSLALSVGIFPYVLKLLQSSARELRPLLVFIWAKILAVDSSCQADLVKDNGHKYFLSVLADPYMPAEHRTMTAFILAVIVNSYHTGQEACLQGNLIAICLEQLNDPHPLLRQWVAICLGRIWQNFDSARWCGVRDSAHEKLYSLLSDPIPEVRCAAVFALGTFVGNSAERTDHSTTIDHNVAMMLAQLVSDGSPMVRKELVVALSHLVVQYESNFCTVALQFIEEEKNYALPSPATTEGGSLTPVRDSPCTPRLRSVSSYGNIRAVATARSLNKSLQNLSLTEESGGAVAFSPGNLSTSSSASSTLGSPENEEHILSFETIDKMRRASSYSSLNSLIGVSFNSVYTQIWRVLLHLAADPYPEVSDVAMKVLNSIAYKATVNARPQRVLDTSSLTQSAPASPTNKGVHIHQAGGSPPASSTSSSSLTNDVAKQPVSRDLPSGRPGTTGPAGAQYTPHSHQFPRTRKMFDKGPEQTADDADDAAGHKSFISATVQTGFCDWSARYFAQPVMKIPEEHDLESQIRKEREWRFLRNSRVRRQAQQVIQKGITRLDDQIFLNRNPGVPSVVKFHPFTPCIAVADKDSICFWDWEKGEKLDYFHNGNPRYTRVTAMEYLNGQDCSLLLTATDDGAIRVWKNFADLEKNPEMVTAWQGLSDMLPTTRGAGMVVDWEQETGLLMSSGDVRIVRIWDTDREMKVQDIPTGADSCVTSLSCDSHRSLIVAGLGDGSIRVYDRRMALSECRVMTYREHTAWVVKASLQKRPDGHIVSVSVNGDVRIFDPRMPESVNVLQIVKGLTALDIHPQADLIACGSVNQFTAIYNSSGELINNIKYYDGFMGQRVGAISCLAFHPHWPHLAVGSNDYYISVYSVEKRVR
T1 sequence (Q9BVC4 whole entry, looked up, other chains not shown): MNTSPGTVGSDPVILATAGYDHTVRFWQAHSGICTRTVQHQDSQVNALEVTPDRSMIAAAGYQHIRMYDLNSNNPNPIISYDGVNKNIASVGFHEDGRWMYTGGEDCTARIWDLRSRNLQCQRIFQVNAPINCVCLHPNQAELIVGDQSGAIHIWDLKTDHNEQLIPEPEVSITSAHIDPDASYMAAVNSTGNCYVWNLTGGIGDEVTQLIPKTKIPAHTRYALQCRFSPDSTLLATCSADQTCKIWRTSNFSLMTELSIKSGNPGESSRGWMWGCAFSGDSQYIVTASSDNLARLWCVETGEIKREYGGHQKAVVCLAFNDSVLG

[16] = molecular target: Myosin light chain kinase (Homo sapiens) (UniProt Q32MK0); test: Inhibition of MLCK (unknown origin) assessed as remaining activity at 1 uM relative to control
Sequence of Myosin light chain kinase (Homo sapiens) (Q32MK0 whole entry): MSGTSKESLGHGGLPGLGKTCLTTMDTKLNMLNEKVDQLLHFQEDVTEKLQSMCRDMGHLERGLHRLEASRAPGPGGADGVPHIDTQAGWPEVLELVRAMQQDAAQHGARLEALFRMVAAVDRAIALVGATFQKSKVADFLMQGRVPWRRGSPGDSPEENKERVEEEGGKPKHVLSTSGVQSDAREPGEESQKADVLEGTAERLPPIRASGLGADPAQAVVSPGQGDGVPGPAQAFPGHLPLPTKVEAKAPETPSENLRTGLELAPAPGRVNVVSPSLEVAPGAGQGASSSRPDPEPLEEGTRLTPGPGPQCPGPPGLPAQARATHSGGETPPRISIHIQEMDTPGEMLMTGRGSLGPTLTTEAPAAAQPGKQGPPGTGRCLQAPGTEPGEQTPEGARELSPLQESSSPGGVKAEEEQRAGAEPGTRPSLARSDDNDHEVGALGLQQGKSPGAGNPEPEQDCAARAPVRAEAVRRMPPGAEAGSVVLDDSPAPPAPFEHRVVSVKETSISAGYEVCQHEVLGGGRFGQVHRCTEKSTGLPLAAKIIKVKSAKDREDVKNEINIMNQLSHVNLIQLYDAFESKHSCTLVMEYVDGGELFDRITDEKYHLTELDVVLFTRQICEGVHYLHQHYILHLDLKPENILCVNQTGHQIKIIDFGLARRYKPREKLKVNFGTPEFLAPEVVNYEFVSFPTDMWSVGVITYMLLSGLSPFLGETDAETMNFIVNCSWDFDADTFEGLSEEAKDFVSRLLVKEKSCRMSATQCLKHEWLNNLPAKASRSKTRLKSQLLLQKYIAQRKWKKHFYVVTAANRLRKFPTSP
Summary of the method: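 Profiling-centre panel assay performed robotically at 21 °C for 30 min, linear with time and enzyme. […] Values are percent of compound-free control activity, the mean of triplicates ± S.D.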

mTORC1 (Homo sapiens) [17] = molecular target: T1, mTORC1 (Homo sapiens); details: HEK293, dose 30-1000 nM, time 30.0 min

## COc1ccc(-c2ccc3c(N4CCOCC4)nc(N4C[C@@H](C)O[C@@H](C)C4)nc3n2)cc1CO [Ku-0063794]
[1]
  Activity: 101%
[2]
  inhibition: Active
[3]
  Activity: 90%
[4]
  Activity: 104%
[5]
  Activity: 108%
MEF [6]
  inhibition: Active
[7]
  Activity: 88%
[8]
  Activity: 88%
MEF [9]
  Activity: 13.3%
[10]
  Activity: 92%
[11]
  Activity: 89%
[12]
  Activity: 87%
[13]
  Activity: 106%
[14]
  Activity: 87%
mTORC1 (Homo sapiens) [15]
  inhibition: 100%
[16]
  Activity: 82%
mTORC1 (Homo sapiens) [17]
  inhibition: Dose-Dependent Effect
